Data reported in ChEMBL document CHEMBL1154084, “Preparation and antitubercular activities in vitro and in vivo of novel Schiff bases of isoniazid” (Eur J Med Chem, 2009).
Converted amounts (≈) assume the structure as drawn.

Key:
Type in all cases: functional
[1] = system: Mycobacterium tuberculosis; test: Antitubercular activity against Mycobacterium tuberculosis H37Rv by broth dilution method
[2] = system: Mycobacterium tuberculosis; test: Antitubercular activity against Mycobacterium tuberculosis Erdman by broth dilution method
Procedure, shortened: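 Modified 7H10 broth (no agar or malachite green; pH 6.6) with 10% OADC and 0.05% Tween 80; broth dilution MIC90. Inoculum grown 5 days at 37°C on rotary shaker, diluted to 100 Klett units/mL (about 5 × 10^7 cfu/mL), checked by triplicate 7H10 agar counts after 4 weeks at 37°C. Compounds dissolved in DMSO, diluted in distilled water; isoniazid and PAS as reference standards.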

[3] = Selectivity index, ratio IC50 for african green monkey Vero cells to MIC for Mycobacterium tuberculosis H37Rv
Procedure, shortened: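 Vero cells exposed 72 h, at up to ten times the MIC, with viability read by a cell proliferation assay. SI is IC50 divided by the MIC against H37Rv; the screening criterion is SI >10.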

[4] = system: Mycobacterium tuberculosis; test: Bacteriostatic activity in Mycobacterium tuberculosis Erdman infected in mouse macrophages assessed as reduction of colony forming units after 7 days; settings: 168 h
Procedure, shortened: (§1)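 CFU read at 7 days against drug-free controls. EC90 is the lowest concentration giving 90% CFU reduction (bacteriostatic); EC99 is the lowest giving 99% (bactericidal).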

[5] = system: Mycobacterium tuberculosis; test: Bactericidal activity in Mycobacterium tuberculosis Erdman infected in mouse macrophages assessed as reduction of colony forming units after 7 days; settings: 168 h; procedure, shortened: as §1
[6] = Ratio of EC90 for Mycobacterium tuberculosis Erdman to MIC for Mycobacterium tuberculosis H37Rv
[7] = system: Mycobacterium tuberculosis; test: Antitubercular activity against Mycobacterium tuberculosis infected in CD1 mouse assessed colony forming units per lung at 25 mg/kg administered 5 days a week for 4 weeks after 1 week post-infection by long course therapy (Rvb=8.80 +/- 0.18 logCFU/lung)
[8] = system: Mycobacterium tuberculosis; test: Antitubercular activity against Mycobacterium tuberculosis infected in C57BL/6 mouse assessed reduction in colony forming units per lung at 25 mg/kg administered for 2 days after 24 hrs post-infection measured after 3 days by short course therapy (Rvb=6.51 +/- 0.13 logCFU/lung)

SMILES	MIC90 [1] [µg/mL]	Ratio [3]	other results
O=C(N/N=C/c1ccccc1[N+](=O)[O-])c1ccncc1	0.39 (≈ 1.44 µM)	–	–
Nc1ccc(C(=O)O)c(O)c1 [AMINOSALICYLIC ACID]	–	–	MIC [2]: 0.03 µg/mL (≈ 0.196 µM)
O=C(N/N=C/c1ccc(/C=N/NC(=O)c2ccncc2)cc1)c1ccncc1	0.05 (≈ 0.134 µM)	>126	–
O=C(N/N=C/c1ccc(Br)cc1)c1ccncc1	3.13 (≈ 10.3 µM)	12	–
O=C(NN=C1CCCCC1)c1ccncc1	0.03 (≈ 0.138 µM)	>40000	EC90 [4]: 0.08 µg/mL (≈ 0.368 µM); EC99 [5]: 0.42 µg/mL; Ratio [6]: 2.7; log10cfu [7]: 4.65
CCCCCCCCCCCC/C=N\NC(=O)c1ccncc1	0.2 (≈ 0.63 µM)	374	–
CC(C)=CCC/C(C)=C/C=N/NC(=O)c1ccncc1	0.1 (≈ 0.369 µM)	–	–
CC/C=C/C=N/NC(=O)c1ccncc1	0.05 (≈ 0.246 µM)	712	EC90 [4]: 0.028 µg/mL (≈ 0.138 µM); EC99 [5]: 0.529 µg/mL; Ratio [6]: 0.56
CCCC/C=C/C=N/NC(=O)c1ccncc1	< 6.25	–	–
COc1ccccc1/C=C/C=N/NC(=O)c1ccncc1	0.1 (≈ 0.355 µM)	–	–
CCC/C(CC(=O)OCC)=N/NC(=O)c1ccncc1 [ETHYL BUTYRYL ACETATE ISONICOTINOYLHYDRAZONE]	0.39	>2631	–
O=C(N/N=C/c1cccc([N+](=O)[O-])c1)c1ccncc1	–	8	–
CCOC(=O)C/C(C)=N\NC(=O)c1ccncc1 [ETHYL ACETOACETATE ISONICOTINOYLHYDRAZONE]	0.2 (≈ 0.802 µM)	>5000	–
CCCCCCOc1ccc(/C=N/NC(=O)c2ccncc2)cc1	–	1.5	–
CC(C)=NNC(=O)c1ccncc1	0.1 (≈ 0.564 µM)	>10000	–
CC(C)C/C=C(\C=N\NC(=O)c1ccncc1)C(C)C	–	>10	log10cfu [8]: 5.49
CC(C)=CCCC(C)C/C=N/NC(=O)c1ccncc1 (stereo not given)	0.2 (≈ 0.732 µM)	>1000	–
CCOC(=O)/C(CCc1ccccc1)=N\NC(=O)c1ccncc1	0.1 (≈ 0.307 µM)	>1250	–
CCOC(=O)C/C(Cc1ccccc1)=N/NC(=O)c1ccncc1	0.1 (≈ 0.307 µM)	>1250	EC90 [4]: 0.01 µg/mL (≈ 0.0307 µM); EC99 [5]: 0.211 µg/mL; Ratio [6]: 0.1
O=C(N/N=C/c1cccc(Cl)c1Cl)c1ccncc1	0.78 (≈ 2.65 µM)	>32	EC90 [4]: 0.071 µg/mL (≈ 0.241 µM); EC99 [5]: 0.3 µg/mL; Ratio [6]: 0.09
CCCC/C=C(\C=N\NC(=O)c1ccncc1)CCC	–	1.6	–
CC(/C=N/NC(=O)c1ccncc1)=C\c1ccccc1	0.5 (≈ 1.88 µM)	>250	log10cfu [8]: 5.22
